According to ChEMBL document CHEMBL1687714, “Genetic analysis of fenhexamid-resistant field isolates of the phytopathogenic fungus Botrytis cinerea” (Antimicrob Agents Chemother, 2008):
In brackets after ≈: the same amount, converted by molar mass. Activity calls are given as the source filed them. The calls are words filed in the database; no cut-off is given here.

Assays:
Botrytis cinerea [1] = assay: Antifungal activity against highly fenhexamid-resistant Botrytis cinerea 179 assessed as inhibition of germ tube elongation after 24 hrs; type: functional, organism-based; settings: Botrytis cinerea, 179, 24 h
Botrytis cinerea [2] = assay: Antifungal activity against moderately to slightly fenhexamid-resistant Botrytis cinerea 454 assessed as inhibition of mycelium growth measured over 5 days; type: functional, organism-based; settings: Botrytis cinerea, 454, 120 h
Botrytis cinerea [3] = assay: Antifungal activity against HydR3 deficient Botrytis cinerea 453 harboring TELerg F412I mutant at 1 ug/ml relative to wild-type; type: functional, organism-based
Outline: (§1)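 In the dominance test, the recipient strains 453b and 286 were transformed with different erg27 alleles. Spores of the transformants were grown on YSS medium containing fenhexamid at different concentrations and 50 µg ml–1 hygromycin B. Parental strains were grown without hygromycin. Growth was scored after 7 days at 21°C.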

Botrytis cinerea [4] = assay: Antifungal activity against highly fenhexamid-resistant Botrytis cinerea 506a assessed as inhibition of germ tube elongation after 24 hrs; type: functional, organism-based
Botrytis cinerea [5] = assay: Antifungal activity against moderately to slightly fenhexamid-resistant Botrytis cinerea 57 assessed as inhibition of germ tube elongation after 24 hrs; type: functional, organism-based; settings: Botrytis cinerea, 57, 24 h
Botrytis cinerea [6] = assay: Antifungal activity against Botrytis cinerea 223b expressing erg27 HydR3+ alleles assessed as appearance of dense mycelium up to 20 ug/ml; type: functional, organism-based
Outline: (§2)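 Spores of parental strains were spread on YSS (synthetic complete) medium containing fenhexamid at several concentrations, without hygromycin B. Growth was scored after 7 days at 21°C.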

Botrytis cinerea [7] = assay: Antifungal activity against highly fenhexamid-resistant Botrytis cinerea 506b assessed as inhibition of mycelium growth measured over 5 days; type: functional, organism-based; settings: 120 h
Botrytis cinerea [8] = assay: Antifungal activity against highly fenhexamid-resistant Botrytis cinerea 179 assessed as inhibition of mycelium growth measured over 5 days; type: functional, organism-based; settings: Botrytis cinerea, 179, 120 h
Botrytis cinerea [9] = assay: Antifungal activity against moderately to slightly fenhexamid-resistant Botrytis cinerea 221 assessed as inhibition of mycelium growth measured over 5 days; type: functional, organism-based; settings: Botrytis cinerea, 221, 120 h
Botrytis cinerea [10] = assay: Antifungal activity against highly fenhexamid-resistant Botrytis cinerea 312 assessed as inhibition of germ tube elongation after 24 hrs; type: functional, organism-based; settings: Botrytis cinerea, 312, 24 h
Botrytis cinerea [11] = assay: Antifungal activity against moderately to slightly fenhexamid-resistant Botrytis cinerea 452 assessed as inhibition of germ tube elongation after 24 hrs; type: functional, organism-based; settings: Botrytis cinerea, 452, 24 h
Botrytis cinerea [12] = assay: Antifungal activity against highly fenhexamid-resistant Botrytis cinerea 379b assessed as inhibition of mycelium growth measured over 5 days; type: functional, organism-based; settings: 120 h
Botrytis cinerea [13] = assay: Antifungal activity against Botrytis cinerea B05.10 harboring TELerg F412I mutant assessed as appearance of mycelium growth up to 20 ug/ml; type: functional
Outline: (§3)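 B05.10 transformants carrying the erg27 allele on the pFTELerg plasmid were grown on rich medium with hygromycin B until conidiation. Spores were spread on YSS (synthetic complete) medium with 50 µg ml–1 hygromycin B and fenhexamid at 1 to 20 µg ml–1. After 7 days at 21°C, spores developing mycelium were scored under the microscope.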

Botrytis cinerea [14] = assay: Antifungal activity against highly fenhexamid-resistant Botrytis cinerea 520a assessed as inhibition of germ tube elongation after 24 hrs; type: functional, organism-based
Botrytis cinerea [15] = assay: Antifungal activity against highly fenhexamid-resistant Botrytis cinerea 312 assessed as inhibition of mycelium growth measured over 5 days; type: functional, organism-based; settings: Botrytis cinerea, 312, 120 h
Botrytis cinerea [16] = assay: Antifungal activity against Botrytis cinerea 286 harboring TELerg S336C mutant at 1 ug/ml relative to wild-type; type: functional, organism-based; outline: as §1
Botrytis cinerea [17] = assay: Antifungal activity against Botrytis cinerea 1837 expressing erg27 HydR3+ alleles assessed as appearance of dense mycelium up to 20 ug/ml; type: functional, organism-based; outline: as §2
Botrytis cinerea [18] = assay: Antifungal activity against moderately to slightly fenhexamid-resistant Botrytis cinerea 365 assessed as inhibition of mycelium growth measured over 5 days; type: functional, organism-based; settings: Botrytis cinerea, 365, 120 h
Botrytis cinerea [19] = assay: Antifungal activity against highly fenhexamid-resistant Botrytis cinerea 05-AVB assessed as inhibition of germ tube elongation after 24 hrs; type: functional, organism-based
Botrytis cinerea [20] = assay: Antifungal activity against highly fenhexamid-resistant Botrytis cinerea 440a assessed as inhibition of germ tube elongation after 24 hrs; type: functional, organism-based
Botrytis cinerea [21] = assay: Antifungal activity against fenhexamid-senistive Botrytis cinerea SAS405 assessed as inhibition of mycelium growth measured over 5 days; type: functional, organism-based; settings: SAS405, 120 h
Botrytis cinerea [22] = assay: Antifungal activity against highly fenhexamid-resistant Botrytis cinerea MK5-2 assessed as inhibition of germ tube elongation after 24 hrs; type: functional, organism-based; settings: MK5-2, 24 h
Botrytis cinerea [23] = assay: Antifungal activity against Botrytis cinerea 286 harboring TELerg S336C mutant at 5 ug/ml relative to wild-type; type: functional, organism-based; outline: as §1
Botrytis cinerea [24] = assay: Antifungal activity against highly fenhexamid-resistant Botrytis cinerea 440b assessed as inhibition of mycelium growth measured over 5 days; type: functional, organism-based; settings: 120 h
Botrytis cinerea [25] = assay: Antifungal activity against HydR3 deficient Botrytis cinerea 453 harboring TELerg F412I mutant at 10 ug/ml relative to wild-type; type: functional, organism-based; outline: as §1
Botrytis cinerea [26] = assay: Antifungal activity against highly fenhexamid-resistant Botrytis cinerea 05-AVB assessed as inhibition of mycelium growth measured over 5 days; type: functional, organism-based; settings: 120 h
Botrytis cinerea [27] = assay: Antifungal activity against fenhexamid-senistive Botrytis cinerea B05.10 assessed as inhibition of germ tube elongation after 24 hrs; type: functional, organism-based; settings: B05.10, 24 h
Botrytis cinerea [28] = assay: Antifungal activity against Botrytis cinerea B05.10 harboring TELerg F412S mutant assessed as appearance of mycelium growth up to 20 ug/ml; type: functional; outline: as §3
Botrytis cinerea [29] = assay: Antifungal activity against highly fenhexamid-resistant Botrytis cinerea 440a assessed as inhibition of mycelium growth measured over 5 days; type: functional, organism-based; settings: 120 h
Botrytis cinerea [30] = assay: Antifungal activity against highly fenhexamid-resistant Botrytis cinerea 520b assessed as inhibition of mycelium growth measured over 5 days; type: functional, organism-based; settings: 120 h
Botrytis cinerea [31] = assay: Antifungal activity against highly fenhexamid-resistant Botrytis cinerea 223a assessed as inhibition of germ tube elongation after 24 hrs; type: functional, organism-based
Botrytis cinerea [32] = assay: Antifungal activity against moderately to slightly fenhexamid-resistant Botrytis cinerea 454 assessed as inhibition of germ tube elongation after 24 hrs; type: functional, organism-based; settings: Botrytis cinerea, 454, 24 h
Botrytis cinerea [33] = assay: Antifungal activity against fenhexamid-senistive Botrytis cinerea SAS56 assessed as inhibition of mycelium growth measured over 5 days; type: functional, organism-based; settings: SAS56, 120 h
Botrytis cinerea [34] = assay: Antifungal activity against highly fenhexamid-resistant Botrytis cinerea 05-190 assessed as inhibition of germ tube elongation after 24 hrs; type: functional, organism-based; settings: 05-190, 24 h
Botrytis cinerea [35] = assay: Antifungal activity against Botrytis cinerea 286 harboring TELerg S336C mutant at 2 ug/ml relative to wild-type; type: functional, organism-based; outline: as §1
Botrytis cinerea [36] = assay: Antifungal activity against highly fenhexamid-resistant Botrytis cinerea 440b assessed as inhibition of germ tube elongation after 24 hrs; type: functional, organism-based
Botrytis cinerea [37] = assay: Antifungal activity against highly fenhexamid-resistant Botrytis cinerea 520a assessed as inhibition of mycelium growth measured over 5 days; type: functional, organism-based; settings: 120 h
Botrytis cinerea [38] = assay: Antifungal activity against HydR3 deficient Botrytis cinerea 453 harboring TELerg N369D mutant at 10 ug/ml relative to wild-type; type: functional, organism-based; outline: as §1
Botrytis cinerea [39] = assay: Antifungal activity against moderately to slightly fenhexamid-resistant Botrytis cinerea 05-ABA assessed as inhibition of germ tube elongation after 24 hrs; type: functional, organism-based
Botrytis cinerea [40] = assay: Antifungal activity against highly fenhexamid-resistant Botrytis cinerea 214 assessed as inhibition of germ tube elongation after 24 hrs; type: functional, organism-based; settings: Botrytis cinerea, 214, 24 h
Botrytis cinerea [41] = assay: Antifungal activity against HydR3 deficient Botrytis cinerea 453 harboring TELerg N369D mutant at 1 ug/ml relative to wild-type; type: functional, organism-based; outline: as §1

With CC1(C(=O)Nc2ccc(O)c(Cl)c2Cl)CCCCC1 [FENHEXAMID] the EC50 (Botrytis cinerea [1]) was greater than 10 µg/mL, the EC50 (Botrytis cinerea [2]) was less than 0.3 µg/mL and the Activity (Botrytis cinerea [3]) was “inactive”. The EC50 (Botrytis cinerea [4]) was greater than 10 µg/mL, the EC50 (Botrytis cinerea [5]) was 2 µg/mL (≈ 6.62 µM) and the Activity (Botrytis cinerea [6]) was “inactive”. It also gave an EC50 (Botrytis cinerea [7]) greater than 10 µg/mL, an EC50 (Botrytis cinerea [8]) greater than 10 µg/mL and an EC50 (Botrytis cinerea [9]) of 0.2 µg/mL (≈ 0.662 µM). It also gave an EC50 (Botrytis cinerea [10]) greater than 10 µg/mL, an EC50 (Botrytis cinerea [11]) of 2.5 µg/mL (≈ 8.27 µM) and an EC50 (Botrytis cinerea [12]) greater than 10 µg/mL. The Activity (Botrytis cinerea [13]) was 10%, the EC50 (Botrytis cinerea [14]) was 10 µg/mL (≈ 33.1 µM) and the EC50 (Botrytis cinerea [15]) was greater than 10 µg/mL. The Activity (Botrytis cinerea [16]) was “inactive”, the Activity (Botrytis cinerea [17]) was “inactive” and the EC50 (Botrytis cinerea [18]) was 0.3 µg/mL (≈ 0.993 µM). The EC50 (Botrytis cinerea [19]) was greater than 10 µg/mL, the EC50 (Botrytis cinerea [20]) was greater than 10 µg/mL and the EC50 (Botrytis cinerea [21]) was less than 0.1 µg/mL. For the same compound, the EC50 (Botrytis cinerea [22]) was greater than 5 µg/mL, the Activity (Botrytis cinerea [23]) was “inactive” and the EC50 (Botrytis cinerea [24]) was greater than 10 µg/mL. The Activity (Botrytis cinerea [25]) was “inactive”, the EC50 (Botrytis cinerea [26]) was 5 µg/mL (≈ 16.5 µM) and the EC50 (Botrytis cinerea [27]) was less than 0.1 µg/mL. It also gave an Activity (Botrytis cinerea [28]) of 10%, an EC50 (Botrytis cinerea [29]) greater than 10 µg/mL and an EC50 (Botrytis cinerea [30]) of 3 µg/mL (≈ 9.93 µM). The EC50 (Botrytis cinerea [31]) was greater than 10 µg/mL, the EC50 (Botrytis cinerea [32]) was 0.5 µg/mL (≈ 1.65 µM) and the EC50 (Botrytis cinerea [33]) was less than 0.1 µg/mL. For the same compound, the EC50 (Botrytis cinerea [34]) was greater than 10 µg/mL, the Activity (Botrytis cinerea [35]) was “inactive” and the EC50 (Botrytis cinerea [36]) was greater than 10 µg/mL. The EC50 (Botrytis cinerea [37]) was 3 µg/mL (≈ 9.93 µM), the Activity (Botrytis cinerea [38]) was “inactive” and the EC50 (Botrytis cinerea [39]) was 0.8 µg/mL (≈ 2.65 µM). The EC50 (Botrytis cinerea [40]) was 10 µg/mL (≈ 33.1 µM) and the Activity (Botrytis cinerea [41]) was “inactive”.
